# Screens (PubChem)
# Only some compounds are listed: those with a hit (about 3.9% of all), similar ones and a draw of the others.
# Jurkat NFkB inh – inhibitors of induced NF-kB luciferase reporter, primary screen, TCR NF-kB activation inhibitor project, cell-based, luminescence, uHTS | 330,000 compounds, 0.53% hits | Jurkat, PMA/ionomycin-induced NF-kB luciferase reporter | inhibition, % at 4 µM; in the data active = inhibition above about 50%
# CHOP inh – inhibitors of CHOP promoter induction, primary screen, cell-based, unfolded protein response, luciferase reporter; CHO-K1 CHOP-promoter luciferase, tunicamycin-induced, 15-18 h; inhibition, % at 10 µM; 220,000 compounds, 3.8% hits;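 active = compounds that reduced the stress-induced luciferase reporter signal by more than about 70% of percent inhibition, limit read from the data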
# Gli-Sufu antag – Gli-Sufu pathway antagonists, primary screen, luciferase luminescence, Sufu-KO-LIGHT cells, uHTS; Sufu-KO-LIGHT fibroblasts, Gli luciferase reporter luminescence; inhibition, % at 5 µM; 340,000 compounds, 0.74% hits; AID 588413, 2011;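 active = inhibition above about 55%, limit read from the data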
# 697 NFkB inh – inhibitors of PMA/ionomycin-induced NF-kB reporter, 697 cells, primary screen, B-cell NF-kB inhibitor project, cell-based, luminescence, uHTS; 697 B-cell NF-kB luciferase reporter, 16 h; inhibition, % at 4 µM; 330,000 compounds, 0.33% hits; AID 435022, 2010; in the data active = inhibition above about 35%
# UPR CHOP act – activators of apoptotic CHOP UPR arm, primary screen, cell-based, CHO-CHOP luciferase reporter, luminescence, uHTS | UPR activation; percent of tunicamycin response over DMSO baseline | activation, % at 10 µM | 330,000 compounds, 0.34% hits | AID 449763, 2010;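 active = at 10 µM dose, activation of 40% or more, normalized to positive control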
#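 System: CHO-CHOP luciferase reporter cell line; amount: 500 cells/well; buffer or medium: F12 medium containing 10% fetal bovine serum; incubation: 6 h compound exposure at 37 °C after overnight seeding; measured by: luciferase luminescence after 10 min with Steady-Glo reagent; evaluation: % reporter activation, DMSO baseline versus tunicamycin full activation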
# UPR XBP1 act – activators of adaptive XBP1 UPR arm, primary screen, cell-based, CHO-XBP1 luciferase reporter, luminescence, uHTS. IRE1-XBP1 UPR activation; percent of tunicamycin response, DMSO as zero. activation, % at 20 µM. 330,000 compounds, 0.33% hits;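 active = versus positive control, 20 µM dose yields 30% or more activation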
#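 Material: CHO-XBP1 cells stably carrying IRE1-XBP1-driven luciferase reporter / Amount: 1000 cells per well / Compound: 20 µM, 1% DMSO / Times: 6 h treatment, 37 °C / Detection: luciferase luminescence / Measure: % activation of reporter signal versus tunicamycin and DMSO controls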
# Jurkat NFkB conf – PMA/ionomycin-induced NF-kB reporter inhibitors, Jurkat retest, confirmation, T-cell NF-kB inhibitor project, cell-based, luminescence, single concentration | Jurkat NF-kB luciferase, 16 h | shares compounds with Jurkat NFkB inh | 2,700 compounds, 27% hits | inhibition, % at 4 µM;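 active = inhibition reaching about 45% at 4 µM in either replicate, limit read from the data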
# A number is an active result; n = inactive; x = no result given.
SMILES,Jurkat NFkB inh,CHOP inh,Gli-Sufu antag,697 NFkB inh,UPR CHOP act,UPR XBP1 act,Jurkat NFkB conf
COc1ccccc1/C=N/N1C(=O)C(CC(=O)Nc2ccc([N+](=O)[O-])cc2OC)SC1=Nc1cccc(C)c1C (configuration not stated),68.8,n,x,n,n,n,n
CC(OC(=O)Cn1cnc2ccccc2c1=O)C(=O)NCc1ccccc1 (configuration not stated),n,x,n,n,n,n,x
CCOC(=O)C(=O)N/N=C/c1cccc(Br)c1,n,n,n,n,n,n,x
CCN(CC)CCCNC(=O)c1cc(-c2ccccc2)c(N2CCCCC2)s1,n,x,n,n,n,n,x
CC(C)(C)c1csc(Sc2ccc([N+](=O)[O-])cn2)n1,81.4,n,n,n,n,n,n
COc1ccc(NC(=O)c2nc(C)c(C3(C)CC(c4ccccc4)=NO3)s2)cc1 (configuration not stated),55,n,n,n,n,n,n
COc1ccc(Cl)cc1NC(=O)CN1C(=O)NC2(CCCC2)C1=O,n,x,x,n,n,n,x
COc1ccc(Cl)cc1NC(=O)CN(C)CC(=O)Nc1ccccc1N1CCOCC1,63,n,n,n,n,n,n
CCOC(=O)c1c(N)sc(C(=O)Nc2ccccc2)c1C,n,n,n,n,n,n,n
CO/N=C/C(=N\Nc1ccc(C)cc1)C(=O)c1ccc(OC)cc1,51,x,n,n,n,n,n
O=C(O)/C=C/c1ccc(S(=O)(=O)Nc2ccc(OCc3ccccc3)cc2)cc1,n,n,n,n,n,n,x
COc1cccc(-c2cc(=O)c3cc(NC(=O)c4ccc(N(C)C)cc4)ccc3[nH]2)c1,87,n,n,n,n,n,57
CC(=O)c1ccccc1NC(=O)COC(=O)/C=C/c1ccc(OC(F)F)cc1,n,x,n,n,n,n,x
COC(=O)c1ccc2c(=O)n(Cc3ccc(C(=O)NCCCN4CCOCC4)cc3)c(=S)[nH]c2c1,n,x,n,n,n,n,x
CC(=O)Nc1cccc(NC(=O)CSc2ncc(C(=O)Nc3ccc(F)cc3)c(=O)n2C)c1,n,x,n,n,n,n,x
O=C1CC(c2cc(F)ccc2F)c2cc3c(cc2N1)CCC3 (configuration not stated),71,71,n,n,n,n,52
Cc1c(C(=O)Nc2c3c(nn2C(C)(C)C)CS(=O)(=O)C3)cccc1[N+](=O)[O-],n,x,n,n,n,n,x
NNC(=O)c1[nH]c2ccc([N+](=O)[O-])cc2c1-c1ccccc1,n,x,n,n,n,n,x
O=C(Nc1ccc(Cc2ccncc2)cc1)c1ccc(S(=O)(=O)N2CCCC2)cc1,50,n,n,n,n,n,47
COc1ccc(C(=O)Nc2ccc(S(=O)(=O)N3CCCCC3)cc2)cc1OC,n,n,n,n,n,n,x
Cn1cnc([N+](=O)[O-])c1NC(C)(C)C,n,n,n,n,n,n,x
COc1ccc2cc(-c3ccccc3F)ncc2c1,n,x,n,n,n,n,n
O=[N+]([O-])c1ccc(C2=NN(CCO)C(=Nc3ccc(OC(F)(F)F)cc3)SC2)cc1,75,n,n,n,n,n,n
Cc1oc(-c2ccccc2F)nc1CS(=O)(=O)CC(=O)NCc1ccccc1Cl,n,x,n,n,n,n,x
COc1c(C(=O)Nc2nnc(C3CC3)s2)csc1Cl,n,x,n,n,n,n,x
SMILES,Jurkat NFkB inh,CHOP inh,Gli-Sufu antag,697 NFkB inh,UPR CHOP act,UPR XBP1 act,Jurkat NFkB conf
CC(C)Oc1ccc2c(=O)c(-c3ccccc3)coc2c1,n,n,n,n,n,n,n
C[C@@H](C(=O)N=c1sc2ccccc2n1C)N1C(=O)C2CC=CCC2C1=O (some centres not stated),x,x,n,x,x,x,x
COc1ccc(NC(=O)c2cccs2)cc1C(=O)N1CCN(c2ccccc2)CC1,52.4,x,n,n,n,n,n
Cc1nn(-c2ccccc2)c(Cl)c1/C=N/NC(=O)OC(C)(C)C,n,n,n,n,n,n,x
Cc1ccc(C)c(NS(=O)(=O)c2ccc(-c3cnc(C4CC4)o3)cc2)c1,61,x,n,n,n,n,60
NC(=O)CSc1nc(C2CC2)nc2sc3c(c12)CCCC3,n,n,n,n,n,n,n
CCC(=O)NC(=S)Nc1c(C)cc(Br)cc1C,n,n,n,n,n,n,x
Cc1cc(C)cc(NC(=O)c2ccc([N+](=O)[O-])o2)c1,87,n,n,n,n,n,48
O=C(COc1cccc2cccnc12)N/N=C/c1ccccc1O,n,n,n,n,n,n,x
CCN1/C(=C/c2cccc[n+]2C)Sc2ccc(OC)cc21,72,x,77,n,n,n,n
CCC/C(O)=C1\C(=O)CC(C)(C)CC1=Nc1ccc(OC)cc1OC,62,x,n,n,n,n,n
COc1cc(C2C(C#N)=C(N)OC3=C2C(=O)CCC3)cc2c1OCO2 (configuration not stated),n,x,n,n,n,n,x
CCC(CO)Nc1nc(NCc2ccccc2)c2ncn(C(C)C)c2n1 (configuration not stated),x,n,x,x,x,x,x
CCOc1ccc(-c2nc(S(=O)(=O)c3ccccc3)c(N3CCC(C(N)=O)CC3)o2)cc1,n,x,n,n,n,n,x
CCCn1c(/N=C/c2ccccc2O)nc2ccccc21,n,n,n,n,n,n,x
CCOCCOC(=O)c1ccc(NC(=O)c2cc3ccccc3o2)cc1,x,x,n,x,x,x,x
Cc1cccc(C(=O)O/N=C(\N)c2ccc(Br)cc2)c1,n,n,n,n,n,n,x
O=C(/C=C\Nc1cccc(F)c1)c1cccs1,n,n,n,n,n,n,n
O=C(CNC(=O)c1ccco1)N=Nc1c(O)n(CCc2ccccc2)c2ccccc12,67,n,n,n,n,n,51
CC(=O)Nc1ccc(S(=O)(=O)Nc2c(NC3CCCCC3)c3ccccc3oc2=O)cc1,n,x,n,n,n,n,x
COc1ccc(OCc2cc(C(=O)NCCN3CCCc4ccccc43)no2)c(Cl)c1,n,x,n,n,n,n,x
CC1(C)CC2CC(C)(CN2S(=O)(=O)c2ccc(C(=O)Nc3cccc(S(=O)(=O)N4CCOCC4)c3)cc2)C1 (configuration not stated),63,n,n,n,n,n,69
